Measurements: ChEMBL document CHEMBL1149790, “Synthesis of some novel thiourea derivatives obtained from 5-[(4-aminophenoxy)methyl]-4-alkyl/aryl-2,4-dihydro-3H-1,2,4-triazole-3-thiones and evaluation as antiviral/anti-HIV and anti-tuberculosis agents” (Eur J Med Chem, 2008)
≈ marks a conversion by molar mass, not a printed value.

Key:
[1] = tested on: Human respirovirus 3; assay: Antiviral activity against Parainfluenza 3 virus in african green monkey Vero cells assessed as reduction of virus-induced cytopathogenicity; assay type: functional
In short: (§1)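 Confluent cell monolayers (E6SM, HEL, HeLa or Vero, per line) inoculated with 100 CCID50 virus; 1 h adsorption, residual virus removed, then incubated with compound at 400, 200, 100 … µg/ml. Cytopathicity scored once complete in untreated virus controls; MIC = concentration inhibiting virus-induced cytopathicity.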

[2] = tested on: Sindbis virus; assay: Antiviral activity against Sindbis virus in african green monkey Vero cells assessed as reduction of virus-induced cytopathogenicity; assay type: functional; in short: as §1
[3] = tested on: Punta Toro virus; assay: Antiviral activity against Punta Toro virus in african green monkey Vero cells assessed as reduction of virus-induced cytopathogenicity; assay type: functional; in short: as §1
[4] = tested on: Vesicular stomatitis virus; assay: Antiviral activity against vesicular stomatitis virus in human HeLa cells assessed as inhibition of virus-induced cytopathogenicity; assay type: functional; in short: as §1
[5] = tested on: Coxsackievirus B4; assay: Antiviral activity against Coxsackie virus B4 in african green monkey Vero cells assessed as reduction of virus-induced cytopathogenicity; assay type: functional; details: Enterovirus B; in short: as §1
[6] = tested on: Human alphaherpesvirus 1; assay: Antiviral activity against HSV1 KOS in human E6SM cells assessed as reduction of virus-induced cytopathogenicity; assay type: functional; details: Human alphaherpesvirus 1, KOS; in short: as §1
[7] = tested on: Human immunodeficiency virus 2; assay: Antiviral activity against HIV2 ROD in human MT4 cells assessed as protection against virus-induced cytopathogenicity by MTT assay; assay type: functional, organism-based; design: Activity: concentration or dose not given beside the values; details: for IC50: Human immunodeficiency virus 2, ROD, MT4
In short: (§2)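 MT-4 cells at 6 × 10⁵ cells/ml infected with HIV-1 IIIB or HIV-2 ROD at 100–300 CCID50; compounds in serial five-fold dilutions, triplicate mock- and virus-infected wells. MTT viability read at 540 and 690 nm after 5 days, median OD of three wells; EC50 = 50% protection from viral cytopathic effect.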

[8] = tested on: Human alphaherpesvirus 1; assay: Antiviral activity against HSV1 KOS in human HEL cells assessed as reduction of virus-induced cytopathogenicity; assay type: functional; details: Human alphaherpesvirus 1, KOS; in short: as §1
[9] = Cytotoxicity against human MT4 cells by MTT assay; assay type: cell-based
In short: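 Mock-infected MT-4 cells (6 × 10⁵ cells/ml) with serial five-fold compound dilutions in triplicate; MTT reduction read at 540 and 690 nm after 5 days, median OD of three wells; CC50 = concentration reducing OD540 of mock-infected control by 50%.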

[10] = Cytotoxicity against human E6SM cells; assay type: cell-based; details: E6SM cells
In short: (§3)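 Uninfected cell cultures exposed to test compounds alongside antiviral assays; minimum cytotoxic concentration (MCC) = concentration causing a microscopically detectable alteration of cell morphology.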

[11] = tested on: Human alphaherpesvirus 2; assay: Antiviral activity against HSV2 G in human HEL cells assessed as reduction of virus-induced cytopathogenicity; assay type: functional; details: Human alphaherpesvirus 2, G; in short: as §1
[12] = Cytotoxicity against human HeLa cells; assay type: cell-based; in short: as §3
[13] = tested on: Human alphaherpesvirus 3; assay: Antiviral activity against TK+ VZV OKA infected HEL cells assessed as reduction in virus plaque formation; assay type: functional, organism-based; details: Human alphaherpesvirus 3, OKA
[14] = tested on: Human betaherpesvirus 5; assay: Antiviral activity against human cytomegalovirus AD169 infected HEL cells assessed as reduction in virus plaque formation; assay type: functional, organism-based; details: Human betaherpesvirus 5, AD169, HEL
[15] = tested on: Mammalian orthoreovirus 1; assay: Antiviral activity against Reo virus 1 in african green monkey Vero cells assessed as reduction of virus-induced cytopathogenicity; assay type: functional; in short: as §1
[16] = tested on: Human immunodeficiency virus 1; assay: Antiviral activity against HIV1 3B in human MT4 cells assessed as protection against virus-induced cytopathogenicity by MTT assay; assay type: functional, organism-based; design: Activity: concentration or dose not given beside the values; details: for IC50: Human immunodeficiency virus 1, 3B, MT4; in short: as §2
[17] = tested on: Human alphaherpesvirus 1; assay: Antiviral activity against thymidine kinase deficient and acyclovir resistant HSV1 KOS in human HEL cells assessed as reduction of virus-induced cytopathogenicity; assay type: functional; details: Human alphaherpesvirus 1, KOS; in short: as §1
[18] = tested on: Human alphaherpesvirus 3; assay: Antiviral activity against TK- VZV 07/1 infected HEL cells assessed as reduction in virus plaque formation; assay type: functional, organism-based; details: Human alphaherpesvirus 3, 07/1, HEL
[19] = tested on: Respiratory syncytial virus; assay: Antiviral activity against respiratory syncytial virus in human HeLa cells assessed as inhibition of virus-induced cytopathogenicity; assay type: functional; in short: as §1
[20] = tested on: Vesicular stomatitis virus; assay: Antiviral activity against in Vesicular stomatitis virus in human E6SM cells assessed as reduction of virus-induced cytopathogenicity; assay type: functional; in short: as §1
[21] = Cytotoxicity against human HEL cells assessed as alteration of cell morphology; assay type: cell-based; in short: as §3
[22] = tested on: Human alphaherpesvirus 2; assay: Antiviral activity against HSV2 G in human E6SM cells assessed as reduction of virus-induced cytopathogenicity; assay type: functional; details: Human alphaherpesvirus 2, G; in short: as §1
[23] = tested on: Vero; assay: Cytotoxicity against african green monkey Vero cells; assay type: cell-based; details: chlorocebus sabaeus; in short: as §3
[24] = tested on: Coxsackievirus B4; assay: Antiviral activity against Coxsackie virus B4 in human HeLa cells assessed as inhibition of virus-induced cytopathogenicity; assay type: functional; details: Enterovirus B; in short: as §1
[25] = Cytotoxicity against human HEL cells assessed as reduction of cell growth; assay type: cell-based
In short: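 HEL cells; CC50 = compound concentration reducing cell growth by 50%.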

[26] = tested on: Human alphaherpesvirus 1; assay: Antiviral activity against thymidine kinase deficient and acyclovir resistant HSV1 KOS in human E6SM cells assessed as reduction of virus-induced cytopathogenicity; assay type: functional; details: Human alphaherpesvirus 1, KOS; in short: as §1
[27] = tested on: Vesicular stomatitis virus; assay: Antiviral activity against in Vesicular stomatitis virus in human HEL cells assessed as reduction of virus-induced cytopathogenicity; assay type: functional; in short: as §1
[28] = tested on: Human betaherpesvirus 5; assay: Antiviral activity against human cytomegalovirus Davis infected HEL cells assessed as reduction in virus plaque formation; assay type: functional, organism-based; details: Human betaherpesvirus 5, Davis

| SMILES | MIC [1] [mg/L] | MIC [2] [mg/L] | MIC [3] [mg/L] | MIC [4] [mg/L] | MIC [5] [mg/L] | MIC [6] [mg/L] | Activity [7] [%] | IC50 [7] [mg/L] | MIC [8] [mg/L] | CC50 [9] [mg/L] | MCC [10] [µg/mL] | MIC [11] [mg/L] | MCC [12] [µg/mL] | EC50 [13] [mg/L] | EC50 [14] [mg/L] | MIC [15] [mg/L] | Activity [16] [%] | IC50 [16] [mg/L] | MIC [17] [mg/L] | EC50 [18] [mg/L] | also measured |
| --- | --- | --- | --- | --- | --- | --- | --- | --- | --- | --- | --- | --- | --- | --- | --- | --- | --- | --- | --- | --- | --- |
| CCNC(=S)Nc1ccc(OCc2n[nH]c(=S)n2-c2ccccc2)cc1 | > 80 | > 80 | > 80 | > 80 | 80 (≈ 208 µM) | > 400 | 11 | > 19.4 | > 400 | 22 (≈ 57.1 µM) | > 400 | > 400 | 400 | > 100 | > 100 | > 80 | 1 | > 15 | > 400 | > 100 | MIC [19]: > 80 mg/L; MIC [20]: > 400 mg/L; MCC [21]: > 400 µg/mL; MIC [22]: > 400 mg/L; Activity [23]: 400 µg/mL; MIC [24]: > 80 mg/L; CC50 [25]: > 50 mg/L; MIC [26]: > 400 mg/L; MIC [27]: > 400 mg/L; EC50 [28]: > 100 mg/L |
| S=C(Nc1ccccc1)Nc1ccc(OCc2n[nH]c(=S)n2-c2ccccc2)cc1 | > 16 | > 16 | > 16 | > 16 | > 16 | > 80 | 4.5 | > 41.5 | > 80 | 44.1 (≈ 102 µM) | 400 | > 80 | 80 | 26 (≈ 60 µM) | > 20 | > 16 | 5.5 | > 30.6 | > 80 | 39 (≈ 90 µM) | MIC [19]: > 16 mg/L; MIC [20]: > 80 mg/L; MCC [21]: 400 µg/mL; MIC [22]: > 80 mg/L; Activity [23]: 80 µg/mL; MIC [24]: > 16 mg/L; CC50 [25]: > 50 mg/L; MIC [26]: > 80 mg/L; MIC [27]: > 80 mg/L; EC50 [28]: 37 mg/L (≈ 85.3 µM) |
| Cn1c(COc2ccc(N)cc2)n[nH]c1=S | > 3.2 | > 3.2 | > 3.2 | > 400 | > 3.2 | 400 (≈ 1690 µM) | 4 | > 125 | 400 (≈ 1690 µM) | ≥ 119 | > 400 | 80 (≈ 339 µM) | > 400 | > 100 | > 100 | > 3.2 | 2.5 | > 125 | 80 (≈ 339 µM) | > 100 | MIC [19]: > 400 mg/L; MIC [20]: > 400 mg/L; MCC [21]: > 400 µg/mL; MIC [22]: 80 mg/L (≈ 339 µM); Activity [23]: 16 µg/mL; MIC [24]: > 400 mg/L; CC50 [25]: > 50 mg/L; MIC [26]: 80 mg/L (≈ 339 µM); MIC [27]: > 400 mg/L; EC50 [28]: > 100 mg/L |
| C=CCn1c(COc2ccc(NC(=S)NC)cc2)n[nH]c1=S | > 80 | > 80 | > 80 | > 80 | > 80 | > 400 | 3.5 | > 110 | > 400 | 108 (≈ 323 µM) | > 400 | > 400 | 400 | > 100 | > 100 | > 80 | 1 | > 101 | > 400 | > 100 | MIC [19]: > 80 mg/L; MIC [20]: > 400 mg/L; MCC [21]: > 400 µg/mL; MIC [22]: > 400 mg/L; Activity [23]: 400 µg/mL; MIC [24]: > 80 mg/L; CC50 [25]: > 50 mg/L; MIC [26]: > 400 mg/L; MIC [27]: > 400 mg/L; EC50 [28]: > 100 mg/L |
